Values after ≈ are worked out from the molar mass of the structure shown. Active and inactive are the calls of the source.
Tests used:
Candida parapsilosis [1] = test: Antimicrobial activity against Candida parapsilosis BR-A31 grown as planktonic cell after 48 hrs by XTT reduction assay; assay type: functional; conditions: Lodderomyces parapsilosis
Method in brief: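 Planktonic broth microdilution followed CLSI M27-A2, with caspofungin dissolved in water. After 48 h, XTT-menadione was added to the wells and plates were kept 1 h at 35°C in the dark. Plates were then centrifuged and supernatant A490 was read. MIC was the lowest concentration giving a 50% decrease in metabolic activity versus drug-free control. Paradoxical growth was defined as ≥20% of control activity above the MIC.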

Candida albicans [2] = test: Antimicrobial activity against Candida albicans BR-A4 grown as biofilm assessed as concentration producing paradoxical growth after 48 hrs by XTT reduction assay; assay type: functional
Method in brief: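 Sabouraud-grown cells were shaken overnight (18 h, 120 rpm, 35°C) in RPMI 1640 with MOPS at pH 7.0, then washed and set at ~1 × 10^7 cells/ml. Attachment lasted 1.5 h at 37°C, and growth ran 24 h before challenge. Caspofungin was added in RPMI at 2–1,024 μg/ml (10 doublings) for 48 h at 35°C with shaking. XTT-menadione was read at 490 nm after 1 h at 35°C in the dark, with blank wells subtracted. MIC was taken as 50% reduction versus drug-free wells, and PG as >50% of control above MIC. Assays were run in duplicate.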

Candida parapsilosis [3] = test: Antimicrobial activity against Candida parapsilosis BR-A31 grown as biofilm assessed as concentration producing paradoxical growth after 48 hrs by XTT reduction assay; assay type: functional
Method in brief: (§1)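 Clinical isolates were grown overnight (18 h, 35°C, 120 rpm) in RPMI 1640 with MOPS, pH 7.0, then washed and set to ~1 × 10^7 cells/ml. Cells attached for 1.5 h at 37°C, 75 rpm, then biofilms grew 24 h. Caspofungin was given as doubling dilutions of 2–1,024 μg/ml for 48 h at 35°C, 75 rpm. Read-out was XTT-menadione in PBS, 1 h at 35°C in the dark, A490, cell-free blank subtracted. MIC was a 50% drop in activity versus drug-free; PG was >50% of control above MIC. Run in duplicate.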

Candida parapsilosis [4] = test: Antimicrobial activity against Candida parapsilosis BR-A30 grown as biofilm after 48 hrs by XTT reduction assay; assay type: functional; conditions: Lodderomyces parapsilosis; method in brief: as §1
Candida parapsilosis [5] = test: Effect on morphology in Candida parapsilosis grown as planktonic cells assessed as inhibition of hyphae and pseudohyphae at 16 ug/ml after 48 hrs; assay type: functional, organism-based
Method in brief: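 Cells were taken from caspofungin-containing and drug-free wells of the planktonic broth microdilution test after 48 h. They were examined by light microscopy at ×400.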

Candida tropicalis [6] = test: Antimicrobial activity against Candida tropicalis BR-A14 grown as biofilm assessed as paradoxical growth after 48 hrs by XTT reduction assay; assay type: functional, organism-based; method in brief: as §1
Candida tropicalis [7] = test: Antimicrobial activity against Candida tropicalis BR-A14 grown as planktonic cell after 48 hrs by XTT reduction assay; assay type: functional
Method in brief: (§2)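 Planktonic broth microdilution followed CLSI M27-A2, with caspofungin dissolved in water. After 48 h, XTT-menadione was added to each well and plates were incubated 1 h at 35°C in the dark. Cells were pelleted by centrifugation and the supernatant was read at 490 nm. MIC was the lowest concentration giving a 50% drop in metabolic activity versus the drug-free control. PG was ≥20% of drug-free activity above the MIC.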

Candida albicans [8] = test: Effect on morphology in Candida albicans grown as biofilm assessed as inhibition of hyphae and pseudohyphae at 32 ug/ml after 48 hrs; assay type: functional, organism-based
Method in brief: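 Biofilms formed in RPMI 1640 wells were exposed to caspofungin for 48 h and compared with drug-free control wells. Wells were examined in the plate under an inverted light microscope at ×200 and photographed.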

Candida orthopsilosis = test: Antimicrobial activity against Candida orthopsilosis BR-A36 grown as planktonic cell assessed as paradoxical growth after 48 hrs by XTT reduction assay; assay type: functional, organism-based
Method in brief: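 Planktonic cells were tested by CLSI M27-A2 broth microdilution with caspofungin in water, incubated 48 h. XTT-menadione was added to each well, plates were held 1 h at 35°C in the dark and centrifuged, and supernatant absorbance was read at 490 nm. MIC was defined as 50% decrease in metabolic activity versus drug-free control. PG was defined as ≥20% of control activity at concentrations above MIC.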

Candida parapsilosis [9] = test: Antimicrobial activity against Candida parapsilosis BR-A27 grown as planktonic cell assessed as paradoxical growth after 48 hrs by XTT reduction assay; assay type: functional, organism-based; method in brief: as §2

## CC[C@H](C)C[C@H](C)CCCCCCCCC(=O)N[C@H]1C[C@@H](O)[C@@H](NCCN)NC(=O)[C@@H]2[C@@H](O)CCN2C(=O)[C@H]([C@H](O)CCN)NC(=O)[C@H]([C@H](O)[C@@H](O)c2ccc(O)cc2)NC(=O)[C@@H]2C[C@@H](O)CN2C(=O)[C@H]([C@@H](C)O)NC1=O [CASPOFUNGIN]
Candida parapsilosis [1]
  MIC: 2 µg/mL (≈ 1.83 µM)
Candida albicans [2]
  Activity: 16 µg/mL
Candida parapsilosis [3]
  Activity: 32 µg/mL
Candida parapsilosis [4]
  MIC: 256 µg/mL (≈ 234 µM)
Candida parapsilosis [5]
  Activity: Active
Candida tropicalis [6]
  Activity: Active
Candida tropicalis [7]
  MIC: 0.5 µg/mL (≈ 0.457 µM)
Candida albicans [8]
  Activity: Active
Candida orthopsilosis
  Activity: inactive
Candida parapsilosis [9]
  Activity: inactive

Source: ChEMBL document CHEMBL1143425, “Paradoxical growth effect of caspofungin observed on biofilms and planktonic cells of five different Candida species” (2007)
